Rows were chosen to be rich in hits. Some 3.5% of all compounds tested hit in one or more screens of this group.
RGS4 pot – RGS4 potentiators or activators, primary screen, cell-based, HEK293 M3R inducible RGS4, calcium flux | carbachol calcium flux Fluo4; stronger effect = lower value | B-score at 10 µM | 310,000 tested, 0.92% active;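 active = B-score of the integrated calcium signal more than 4 SD below the library mean, with starting fluorescence not abnormally high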;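 also: negative B-score means reduced calcium response which marks RGS4 activation or potentiation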
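Detection: kinetic calcium fluorescence imaging with Fluo4-AM dye, 2 µM / Material: HEK293 cells with stable M3R and inducible RGS4 / Schedule: recording 10 s baseline at 1 Hz, 100 s post-agonist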
MrgX1 antagonist – antagonists of human MrgX1 receptor, primary screen, HEK293 cells, Fluo-4 calcium flux. B-score at 10 µM. 310,000 tested, 1.3% active. BAM8-22 antagonism; stronger effect = lower value. AID 588676, 2011. Mas-related G-protein coupled receptor member X1 (Homo sapiens), Q96LB2;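 active = calcium-response B-score plate-corrected more than 3 library SD below zero, starting fluorescence within 5 deviations, no agonist response on first addition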;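 also: peak minus trough fluorescence over baseline after final BAM8-22 challenge near maximal dose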
Target sequence (Q96LB2 whole entry, looked up): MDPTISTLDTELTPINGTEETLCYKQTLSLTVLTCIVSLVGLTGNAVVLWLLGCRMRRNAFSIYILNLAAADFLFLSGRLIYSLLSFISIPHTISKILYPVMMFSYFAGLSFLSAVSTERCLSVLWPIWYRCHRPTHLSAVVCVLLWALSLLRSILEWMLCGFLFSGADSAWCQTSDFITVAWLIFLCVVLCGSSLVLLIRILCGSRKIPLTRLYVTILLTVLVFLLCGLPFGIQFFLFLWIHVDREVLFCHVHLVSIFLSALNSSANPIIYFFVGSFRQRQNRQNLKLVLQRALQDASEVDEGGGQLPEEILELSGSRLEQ
MrgX1 agonist – agonists of human MrgX1 receptor, primary screen, HEK293 cells, Fluo-4 calcium flux; Mas-related G-protein coupled receptor member X1 (Homo sapiens), Q96LB2; Fluo-4 calcium fluorescence, agonist mode; stronger effect = higher value; B-score at 10 µM; 310,000 tested, 0.44% active;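 active = calcium response B-score plate-corrected fluorescence ratio at least 3 library SD, with starting fluorescence B-score inside 5 SD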
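times = overnight plating, then 30 min 37 °C plus 30 min room-temperature dye loading | assay system = stable human MrgX1 HEK293 cell line | input = fifteen thousand cells per well | signal = kinetic calcium dye fluorescence, Fluo-4 NW | dosing = compound delivered in addition one of three | read-out = B-scored fluorescence response ratio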
MrgX1 PAM – positive allosteric modulators of MrgX1, primary screen, HEK293 cells, Fluo-4 calcium flux; 310,000 tested, 0.63% active; B-score at 10 µM; Mas-related G-protein coupled receptor member X1 (Homo sapiens), Q96LB2; FDSS; stronger effect = higher value;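 active = plate-corrected calcium response at least 3 library SD above typical, normal starting fluorescence, not activating the receptor alone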;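 also: compound read alongside a low EC10 to EC30 dose of BAM8-22 agonist; peak minus trough fluorescence over baseline measured at the second addition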
RGS4 inh – RGS4 inhibitors, primary screen, cell-based, HEK293 M3R inducible RGS4, calcium flux; Regulator of G-protein signaling 4 (Homo sapiens), P49798; Fluo-4 calcium flux; stronger effect = higher value; triggered by carbachol at its EC20; B-score at 10 µM; 310,000 tested, 0.45% active;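 active = B-score, a plate-corrected calcium signal, over three deviations above library mean, with baseline fluorescence within five deviations of library mean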;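 also: RGS4 expression induced by doxycycline in cells with stable M3 receptor; B-score is computed from the integrated fluorescence ratio over baseline after carbachol; higher B-score means a larger calcium signal and so more RGS4 inhibition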
RGS4 block valid – enhanced carbachol calcium response, M3R/RGS4 cells, RGS4 inhibitor project, cell-based, validation screen, HEK293 M3R/RGS4, calcium flux. shares compounds with RGS4 inh. carbachol calcium Fluo-4 fluorescence; carbachol added at its EC20; 0 = buffer wells, 100 = carbachol control. calcium response, % at 10 µM. 1,700 tested, 65% active. AID 492999, 2010;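 active = duplicate-averaged calcium response above the buffer-only control mean plus 5 SD of those controls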;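 also: integrated fluorescence ratio F max minus min over baseline F0; higher response in RGS4-induced cells means RGS4 inhibition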
M3R Ca ctr – carbachol calcium response in non-induced M3R cells, confirmation, counter-screen for RGS4 inhibitor project, cell-based, HEK293 M3R | carbachol calcium Fluo-4; submaximal (EC20) carbachol stimulus; buffer wells 0%, carbachol control wells 100% | AID 493000, 2010 | shares compounds with RGS4 inh | 1,900 tested, 20% active | activity (percent), % at 10 µM; call rule not given here;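 also: RGS4 induction absent so cells express M3R without RGS4; higher means more calcium signal and flags a non-specific hit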
M3R basal Ca ctr – signal in non-induced cells without carbachol, RGS4 inhibitor counter-screen. shares compounds with RGS4 inh. HEK293 M3R/RGS4 non-induced, Fluo-4 calcium, no carbachol; normalised: buffer wells 0%, carbachol wells 100%. calcium response (agonist-mode artifact), % at 10 µM. 1,900 tested, 22% active;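 active = duplicate-averaged calcium rise in uninduced cells above buffer wells' mean plus 5 SD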
* = called active by the depositor; i = inactive; x = no result given.

SMILES	RGS4 pot	MrgX1 antagonist	MrgX1 agonist	MrgX1 PAM	RGS4 inh	RGS4 block valid	M3R Ca ctr	M3R basal Ca ctr
CCOc1cc(/C=C\c2[nH]c(=O)[nH]c(=O)c2[N+](=O)[O-])ccc1OC(C)CC (stereo not drawn)	i	i	i	i	i	x	i	50.5%*
CNC[C@H](O)c1ccc(O)c(O)c1	i	i	38.7*	i	4.91*	31.5%*	57.0%*	i
Cc1cccc(-n2ccc(=O)c(C(=O)Nc3ccc(S(=O)(=O)Nc4onc(C)c4C)cc3)n2)c1	i	i	i	i	4.68*	7.0%*	i	i
O=C(NCc1cc(C(F)(F)F)cc(C(F)(F)F)c1)C1CC(c2ccccc2C(F)(F)F)=NO1 (stereo not drawn)	i	i	i	i	i	x	x	x
CCC1(C)Cc2ccccc2-c2nc(NCCCO)[nH]c(=O)c21 (stereo not drawn)	i	i	i	i	i	x	39.0%*	i
O=[N+]([O-])c1cc(C(F)(F)F)cc([N+](=O)[O-])c1N1CCCNCC1	i	i	i	i	i	x	x	x
Cc1cc(NC(=O)CN2C(=O)NC3(CCCCC3C)C2=O)no1 (stereo not drawn)	i	i	i	i	i	x	x	x
O=C(O)c1ccc2c(=O)n3c(nc2c1)/C(=C/c1ccc(Cl)c(Cl)c1)CC3	i	i	i	i	15.7*	29.5%*	i	i
Cc1ccccc1NC(=O)C1CCCN(S(=O)(=O)c2cnc[nH]2)C1 (stereo not drawn)	i	i	i	i	i	x	x	x
Cc1c(C#N)c(O)n(CCO)c(=O)c1N=Nc1ccc2c(c1)COC2=O	i	i	i	i	5.24*	i	i	18.0%*
CCOCCCNC(=O)CN1C(=O)COc2ccc(S(=O)(=O)N3CCCC3)cc21	i	i	i	i	i	x	i	i
CCc1sc(C(=O)N2CCN(c3ccc(F)cc3)CC2)cc1C	i	i	i	i	i	x	x	x
C=CCNC(=O)/C(C#N)=C/c1ccc(OS(=O)(=O)c2ccc(C)cc2)c(OC)c1	i	i	i	i	4.84*	14.0%*	i	i
O=C1Nc2ccccc2/C1=N\N=C\C1=C(N2CCOCC2)C(=C\c2ccccc2)/CC1	i	i	i	i	i	x	i	i
Cc1cc(NC(=S)Nc2ccccc2)ccc1Br	i	i	i	i	i	x	x	x
CCn1c(=O)c2c(n3c(=S)[nH]nc13)-c1ccccc1CC21CCCCC1	i	i	i	i	8.34*	45.5%*	57.0%*	i
O=C1NC(c2ccccc2)=C(c2nc3ccccc3s2)C(c2ccc(O)cc2)N1 (stereo not drawn)	i	i	i	i	8.59*	8.5%*	i	8.0%*
CCC1(C)Cc2ccccc2-c2nc(NCCO)[nH]c(=O)c21 (stereo not drawn)	i	i	i	i	7.96*	20.5%*	i	i
CC(=O)N1CCc2cc(S(=O)(=O)NC(C)c3ccccc3)ccc21 (stereo not drawn)	i	i	i	i	i	i	i	i
S=C(Nc1ccccc1)Nc1nc2ccccc2n1CCOc1ccc(Br)cc1	i	i	i	i	5.05*	10.5%*	i	i

Compound activity deposited in PubChem BioAssay by Johns Hopkins Ion Channel Center.
